From ChEMBL document CHEMBL2331253, “Atropisomeric dihydroanthracenones as inhibitors of multiresistant Staphylococcus aureus” (J Med Chem, 2013)
Converted amounts (≈) assume the structure as drawn. The source made the active and inactive calls. No cut-off for these calls is given here.

Columns and labels:
Bacillus subtilis [1] = experiment: Induction of recA promoter in Bacillus subtilis YB3001 using 4-methylumbelliferyl beta D-galactopyranoside as substrate incubated for 3 hrs prior to substrate addition measured after 1 hr by beta galactosidase reporter gene assay relative to control; format: functional
Method in brief: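 recA–β-galactosidase reporter in B. subtilis YB3001. Twofold compound dilutions in lysogeny broth were inoculated with mid-exponential cells and incubated 3 h at 37 °C, then frozen at −20 °C overnight. Cells were lysed with lysozyme (30 min, 37 °C) and Triton X-100. MUG was added and incubated 1 h at 25 °C. Fluorescence read at ex 360/em 450 nm.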

Bacillus subtilis [2] = experiment: Induction of yorB promoter in Bacillus subtilis IS34 after 3 hrs at 0.01 to 100 ug/ml by luciferase reporter gene assay; format: functional
Method in brief: (§1)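 Promoter–firefly luciferase fusions were built in B. subtilis IS34. Luminescence was read in a plate reader and expressed as percent of the untreated control. One representative experiment.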

Bacillus subtilis [3] = experiment: Induction of yorB promoter in Bacillus subtilis IS34 after 3 hrs by luciferase reporter gene assay relative to control; format: functional; method in brief: as §1
Bacillus subtilis [4] = experiment: Induction of bmrC promoter in Bacillus subtilis IS34 promoter at 64 ug/mL after 3 hrs by luciferase reporter gene assay; format: functional, organism-based; method in brief: as §1
Bacillus subtilis [5] = experiment: Induction of helD promoter in Bacillus subtilis IS34 at 64 ug/mL after 3 hrs by luciferase reporter gene assay; format: functional, organism-based; method in brief: as §1
Bacillus subtilis [6] = experiment: Induction of liaI promoter in Bacillus subtilis IS34 promoter at 64 ug/mL after 3 hrs by luciferase reporter gene assay; format: functional, organism-based; method in brief: as §1
Bacillus subtilis [7] = experiment: Antibacterial activity against Bacillus subtilis subsp. subtilis str. 168 trpC2 assessed as growth inhibition measured at 5 mins interval over 20 hrs by spectrophotometric analysis relative to control; format: functional, organism-based
Method in brief: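 B. subtilis 168 trpC2 was grown in lysogeny broth, shaken, at 37 °C. Dilution and inoculum were as for broth microdilution. OD600 was read every 5 min over 20 h in untreated versus treated cultures.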

Staphylococcus aureus [8] = experiment: Antibacterial activity against Staphylococcus aureus subsp. aureus Mu50 assessed as growth inhibition measured at 5 mins interval over 20 hrs by spectrophotometric analysis relative to control; format: functional
Method in brief: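 S. aureus Mu50 was grown in Mueller−Hinton broth at 37 °C with shaking between reads. Dilution and inoculum were as for broth microdilution, with compound at 0.031–64 μg/mL. OD600 was read at 5 min intervals over 20 h against an untreated control. Run in triplicate.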

Klebsiella pneumoniae = experiment: Antibacterial activity against doxycycline, kanamycin-resistant Klebsiella pneumoniae ATCC 27799 assessed as growth inhibition by CLSI broth microdilution method; format: functional
Method in brief: (§2)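 MICs determined by CLSI broth microdilution in Mueller–Hinton broth. Inoculum was prepared by direct colony suspension, at 5 × 10^5 CFU/mL.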

Escherichia coli [9] = experiment: Antibacterial activity against ciprofloxacin-resistant Escherichia coli WT-3-1 MB2 assessed as growth inhibition by CLSI broth microdilution method; format: functional; method in brief: as §2
Escherichia coli [10] = experiment: Antibacterial activity against Escherichia coli ATCC 25922 assessed as growth inhibition by CLSI broth microdilution method; format: functional
Bacillus subtilis [11] = experiment: Antibacterial activity against Bacillus subtilis subsp. subtilis str. 168 trpC2 assessed as growth inhibition by CLSI broth microdilution method; format: functional
Enterococcus faecium = experiment: Antibacterial activity against clarithromycin, erythromycin, telithromycin, vancomycin-resistant Enterococcus faecium 6011 assessed as growth inhibition by CLSI broth microdilution method; format: functional; method in brief: as §2
Enterococcus faecalis = experiment: Antibacterial activity against clarithromycin, erythromycin, moxifloxacin, telithromycin, vancomycin-resistant Enterococcus faecalis UW 2689 assessed as growth inhibition by CLSI broth microdilution method; format: functional; method in brief: as §2
Streptococcus agalactiae = experiment: Antibacterial activity against doxycycline-intermediate Streptococcus agalactiae 013761 assessed as growth inhibition by CLSI broth microdilution method; format: functional
Streptococcus pneumoniae = experiment: Antibacterial activity against Streptococcus pneumoniae ATCC 49619 assessed as growth inhibition by CLSI broth microdilution method; format: functional
Staphylococcus aureus [12] = experiment: Antibacterial activity against amoxicillin, chloramphenicol, ciprofloxacin, clindamycin, erythromycin, fosmidomycin, gentamycin, kanamycin, nitrofurantoin, telithromycin, methicillin-resistant Staphylococcus aureus 25697 assessed as growth inhibition by CLSI broth microdilution method; format: functional; method in brief: as §2
Staphylococcus aureus [13] = experiment: Antibacterial activity against Staphylococcus aureus ATCC 29213 assessed as growth inhibition by CLSI broth microdilution method; format: functional; method in brief: as §2
BALB/3T3 = experiment: Cytotoxicity against mouse BALB/3T3 cells assessed as growth inhibition after 48 hrs by Alamar blue assay; format: cell-based; conditions: BALB/3T3, 48 h
Method in brief: (§3)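 THP-1 cells were kept in RPMI-1640 with 10% FCS. BALB/3T3 cells were kept in DMEM with 10% FCS. Cells were plated at 10^4 per well without antibiotics and exposed to 0.016−32 μg/mL (final, 0.32% DMSO) for 48 h at 37 °C, 5% CO2. AlamarBlue was added for 24 h more. Fluorescence (ex 560/em 600 nm) was expressed relative to untreated cells.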

THP-1 = experiment: Cytotoxicity against human THP1 cells assessed as growth inhibition after 48 hrs by Alamar blue assay; format: cell-based; conditions: THP-1, 48 h; method in brief: as §3
Pseudomonas aeruginosa = experiment: Antibacterial activity against ceftazidime, ciprofloxacin, cefepime, gentamycin, imipenem, meropenem, piperacillin/tazobactam-resistant Pseudomonas aeruginosa 63230 assessed as growth inhibition by CLSI broth microdilution method; format: functional; method in brief: as §2
Streptococcus pyogenes = experiment: Antibacterial activity against doxycycline-intermediate Streptococcus pyogenes 014327 assessed as growth inhibition by CLSI broth microdilution method; format: functional
Staphylococcus aureus [14] = experiment: Antibacterial activity against ceftazidime, clarithromycin, ciprofloxacin, clindamycin, doxycycline, erythromycin, methicillin, moxifloxacin, kanamycin, telithromycin, rifampicin, methicillin-resistant, vancomycin-intermediate Staphylococcus aureus subsp. aureus Mu50 assessed as growth inhibition by CLSI broth microdilution method; format: functional; method in brief: as §2

Row | Structure (SMILES) | Activity (Bacillus subtilis [4]) | Activity (Bacillus subtilis [5]) | Activity (Bacillus subtilis [6]) | growth inhibition (GI) (Bacillus subtilis [7]) | growth inhibition (GI) (Staphylococcus aureus [8]) | MIC (Klebsiella pneumoniae) | MIC (Escherichia coli [9]) | MIC (Escherichia coli [10]) | MIC (Bacillus subtilis [11]) | MIC (Enterococcus faecium) | MIC (Enterococcus faecalis) | MIC (Streptococcus agalactiae) | MIC (Streptococcus pneumoniae) | MIC (Staphylococcus aureus [12]) | MIC (Staphylococcus aureus [13]) | IC50 (BALB/3T3) | IC50 (THP-1) | MIC (Pseudomonas aeruginosa) | MIC (Streptococcus pyogenes) | MIC (Staphylococcus aureus [14]) | also measured
1 | CO[C@@]12[C@H](COC(N)=O)C3=C(C(=O)C(C)=C(N)C3=O)N1C[C@@H]1N[C@@H]12 | – | – | – | – | – | – | – | – | – | – | – | – | – | – | – | – | – | – | – | – | Activity (Bacillus subtilis [1]): Active
2 | CC1(O)CC(=O)c2c(cc3cc(O)c(-c4c(O)cc5cc6c(c(O)c5c4O)C(=O)CC(C)(O)C6)c(O)c3c2O)C1 (single isomer, unassigned; atropisomer) [FLAVOMANNIN A] | inactive | inactive | inactive | Active | Dose-dependent effect | > 64 µg/mL | > 64 µg/mL | > 64 µg/mL | > 64 µg/mL | > 64 µg/mL | > 64 µg/mL | > 64 µg/mL | > 64 µg/mL | 8 µg/mL (≈ 14.6 µM) | 16 µg/mL (≈ 29.3 µM) | > 32 µg/mL | > 32 µg/mL | > 64 µg/mL | > 64 µg/mL | 16 µg/mL (≈ 29.3 µM) | Activity (Bacillus subtilis [2]): inactive; fold change (FC) (Bacillus subtilis [1]): <2; Activity (Bacillus subtilis [3]): Active
3 | COc1cc2cc3c(c(O)c2c(O)c1-c1c(O)cc2cc4c(c(O)c2c1O)C(=O)CC(C)(O)C4)C(=O)CC(C)(O)C3 (single isomer, unassigned; atropisomer) [FLAVOMANNIN C] | inactive | inactive | inactive | Active | Dose-dependent effect | > 64 µg/mL | > 64 µg/mL | > 64 µg/mL | > 64 µg/mL | > 64 µg/mL | 32 µg/mL (≈ 57.1 µM) | > 64 µg/mL | > 64 µg/mL | 32 µg/mL (≈ 57.1 µM) | 64 µg/mL (≈ 114 µM) | > 32 µg/mL | > 32 µg/mL | > 64 µg/mL | > 64 µg/mL | 16 µg/mL (≈ 28.5 µM) | Activity (Bacillus subtilis [2]): inactive
4 | COc1cc2cc3c(c(O)c2c(O)c1-c1c(O)cc2c(O)c4c(cc2c1O)CC(C)(O)CC4=O)C(=O)CC(C)(O)C3 (single isomer, unassigned; atropisomer) [FLAVOMANNIN D] | inactive | inactive | inactive | Active | Dose-dependent effect | > 64 µg/mL | > 64 µg/mL | > 64 µg/mL | 64 µg/mL (≈ 114 µM) | > 64 µg/mL | 32 µg/mL (≈ 57.1 µM) | > 64 µg/mL | 64 µg/mL (≈ 114 µM) | 8 µg/mL (≈ 14.3 µM) | 8 µg/mL (≈ 14.3 µM) | > 32 µg/mL | > 32 µg/mL | > 64 µg/mL | 64 µg/mL (≈ 114 µM) | 8 µg/mL (≈ 14.3 µM) | concentration giving maximal yorB promoter induction (Bacillus subtilis [2]): 2 µg/mL; Activity (Bacillus subtilis [1]): Active
